Laboratory results: ChEMBL document CHEMBL4619801, “Discovery of Phthalazinone Derivatives as Novel Hepatitis B Virus Capsid Inhibitors” (J Med Chem, 2020)

Key:
[1] = system: Hepatitis B virus; experiment: Antiviral activity against Hepatitis B virus assessed as reduction in HBV DNA-free capsid formation; format: functional, organism-based
[2] = Drug metabolism in rat liver microsomes assessed as compound level by measuring LC-MS area of metabolite-M1 at 3 uM in presence of NADPH incubated for 60 mins by UPLC-UV/QTOF MS analysis; format: ADME, Microsome; settings: 1 h
Method in brief: (§1)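 Each incubation held liver microsomes (human, monkey, dog, rat or mouse) at 0.5 mg/mL with 3.0 μM compound in 100 mM potassium phosphate, pH 7.4. After 3 min prewarming at 37 °C, the reaction was started with 1 mM NADPH. It was stopped at 60 min with ice-cold acetonitrile. Parent remaining and metabolites were judged from relative UV area.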

[3] = Retention time of the compound by […]; format: physicochemical
[4] = Drug metabolism in mouse liver microsomes assessed as compound level by measuring UV-area of metabolite-M1 at 3 uM in presence of NADPH incubated for 60 mins by UPLC-UV/QTOF MS analysis; format: ADME, Microsome; settings: 1 h; method in brief: as §1
[5] = Drug metabolism in rat liver microsomes assessed as compound level by measuring LC-MS area at 3 uM in presence of NADPH incubated for 60 mins by UPLC-UV/QTOF MS analysis; format: ADME, Microsome; settings: 1 h; method in brief: as §1
[6] = AUC (0 to t) in Sprague-Dawley rat at 20 mg/kg, po dosed as single administration; format: ADME, organism-based; settings: in vivo
[7] = Toxicity in human HepG2.2.15 cells; format: cell-based, HepG2 2.2.15
Method in brief: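 HepG2.2.15 cells seeded at 4 × 10³ cells/well and exposed to a range of compound concentrations for 8 days. MTT (final 2.5 mg/mL) was added for 1 h at 37 °C, then cells were lysed in 10% SDS/50% DMF, pH 7.2. OD was read at 570 nm and % cell death calculated. CC50 is the mean ± SD of at least two independent determinations.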

[8] = Cmax in Sprague-Dawley rat at 20 mg/kg, po dosed as single administration; format: ADME, organism-based; design: dose 20 mg/kg, route oral; settings: in vivo
[9] = Drug metabolism in dog liver microsomes assessed as compound level by measuring UV-area of metabolite-M1 at 3 uM in presence of NADPH incubated for 60 mins by UPLC-UV/QTOF MS analysis; format: ADME, Canis lupus familiaris, Microsome; settings: 1 h; method in brief: as §1
[10] = Drug metabolism in monkey liver microsomes assessed as compound level by measuring UV-area at 3 uM in presence of NADPH incubated for 60 mins by UPLC-UV/QTOF MS analysis; format: ADME, Macaca mulatta, Microsome; settings: rhesus monkey, 1 h; method in brief: as §1

Cc1cc(-c2ccc(F)nc2F)nn(Cc2ccc(Cl)cc2)c1=O
IC50 [1]: 0.087 µM
Activity [2]: 3.05 ×10³ No_unit
Retention_time [3]: 7.3 min
Activity [4]: 117 ×10³ No_unit
Activity [5]: 7.4 ×10³ No_unit
AUC(0-t) [6]: 1100 ng·h/mL
CC50 [7]: 90.6 µM
Cmax [8]: 352 ng/mL
Activity [9]: 84.6 ×10³ No_unit
Activity [10]: 34.1 ×10³ No_unit
